The text below walks through data of the RNAGym collection of RNA variant scans (doi:10.1038/s41586-018-0170-7).

The labels stand for the following.
B1: tRNA (parent)
chain: GUUCCGUUGGCGUAAUGGUAACGCGUCUCCCUCCUAAGGAGAAGACUGCGGGUUCGAGUCCCGUACGGAACG

Variants of B1 are the subject of the data set. As to the kind of experiment: yeast fitness, log relative to wild type (ln ratio); higher = fitter; tRNA-Arg(CCU), competitive growth, 37 C, 1 M NaCl. In short, it runs like this: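 BY4742 cells without the chromosomal tRNA-Arg(CCU) gene carried a combinatorial variant library on a HIS3 centromeric plasmid, from two independent transformations. After 4 generations in SC-HIS at 30 °C, pools spent ~6.5 generations (~26.5 h) in SC-HIS 1M NaCl at 37 °C, giving three outputs per input, and 125 bp paired-end Illumina reads counted the variants. Fitness is the natural log of each genotype's generations over the wild type's, with generations taken as OD-scaled log2 output/input frequency weighted by inverse variance across replicates.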
In the case of U2G G6U C27U C46U A69G, the “yeast fitness (ln)” value is -0.255.
Regarding U2G G6U C27U C66U A70G, the “yeast fitness (ln)” value was -0.207.
With G1A A43C C46U C66U A70U C71U the figure was -0.323; with G1A C46U C66U A69G C71U, -0.763.
Next, U2G G6A C27U C46U A70G: -0.0986; G1A U2G A43C C46U A69G A70G C71U: -0.226; A43C C46U C66A A69G A70U: -0.0398.
With A43C C46U C66A A69G A70G the figure was -0.0183.
On to U2G A43C C66U A69G C71U, for which the “yeast fitness (ln)” value is -0.455.
On to G1A U2G G6U C27U A43C A70U C71U, for which the “yeast fitness (ln)” value is -0.415.
Next, U2G C46U C66A A70G C71U: -0.116; U2C G6U A43C C46U A70U C71U: -0.125; U2C G6U C27U C66U A70U C71U: -0.35.
In the case of A43C A69G A70U, the “yeast fitness (ln)” value was -0.0328.
As to U2G G6U C27U C66A C71U, the “yeast fitness (ln)” value was -0.168.
With G1A U2C A43C A70U C71U the figure was -0.278; with A43C C46U C66U, -0.0822.
With U2C G6U C46U C66A A70U the figure was 0.000469.
Consider G1A U2G G6A C27U A43C C46U C66U A69G A70U C71U, for which the “yeast fitness (ln)” value is -0.384.
With U2G A43C C66A A69G A70G the figure was -0.162.
As to U2C A43C C46U C66A A69G A70G C71U, the “yeast fitness (ln)” value is -0.097.
In the case of G6U C27U C66U A69G, the “yeast fitness (ln)” value is -0.276.
With U2C G6U A43C C46U C66A A70U C71U, the “yeast fitness (ln)” value is -0.153.
Take C66A A70G: the “yeast fitness (ln)” value is -0.0114.
Consider U2C A43C C46U C66A A70G C71U, for which the “yeast fitness (ln)” value is -0.0245.
With U2C A43C C46U C66U A70G C71U the figure was -0.152; with U2G C27U A43C C66U A70U C71U, -0.333.
Turning to G1A G6A C46U C66U A69G C71U, the “yeast fitness (ln)” value is -0.0213.
Turning to U2G G6U C46U C66U A69G A70G C71U, the “yeast fitness (ln)” value was -0.231.
Next, G1A C27U A43C C46U A69G: -0.116.
With G6U A43C C66A A69G A70G the figure was -0.373; with U2C A43C A69G A70G C71U, -0.0143.
With U2G C27U A43C A70G the figure was -0.178; with U2G C27U A43C A70U, -0.0184.
For the variant U2C C66A A69G A70G C71U, the “yeast fitness (ln)” value is -0.105.
G6U C46U A69G A70G C71U: the “yeast fitness (ln)” value was -0.253.
For U2C G6U A43C A69G A70G, the “yeast fitness (ln)” value is -0.143.
Next, U2C A43C C46U C66U C71U: -0.19; U2G G6A A43C C46U C66A A70U: -0.0808.
Take G1A U2C A69G C71U: the “yeast fitness (ln)” value was -0.17.
As to U2C G6U C27U A43C C46U C66U A69G A70U C71U, the “yeast fitness (ln)” value is -0.391.
Take G6A C46U C66A: the “yeast fitness (ln)” value was -0.0719.
With G1A G6A C27U A43C A70G C71U the figure was -0.351.
With G1A G6U C46U A70G the figure was -0.173; with G1A G6A A43C C66U A69G A70G, -0.253; with G6A A43C C66A A69G A70G C71U, -0.261.
With U2C G6U C27U A69G C71U the figure was -0.22.
As to G1A G6U, the “yeast fitness (ln)” value is -0.0886.
As for G1A G6A C27U A43C C46U C71U, the “yeast fitness (ln)” value was -0.247.
As for U2C G6A C27U C66A A70G C71U, the “yeast fitness (ln)” value was -0.106.
With U2G G6U C27U C46U C66A A69G A70U C71U the figure was -0.314.
With G1A U2G C27U A43C C46U C66A A70G C71U the figure was -0.224.
Regarding G6A C27U A43C C46U C66U A70G C71U, the “yeast fitness (ln)” value was -0.213.
On to U2G G6A C66A A69G A70U, for which the “yeast fitness (ln)” value was -0.0595.
With G1A U2C C46U C71U the figure was -0.0165; with U2C G6A C66A A70U C71U, -0.0758.
With U2C G6A A43C C46U A69G A70U the figure was -0.0634; with U2G G6U C27U C66A A69G A70G C71U, -0.25.
On to G1A U2G C27U C66A A69G A70U, for which the “yeast fitness (ln)” value was -0.187.
Next, G1A G6U C46U C66A A69G C71U: -0.041; U2G G6A A43C C46U A70U C71U: -0.118.
Consider G1A U2G G6U C66U A69G A70U, for which the “yeast fitness (ln)” value is -0.386.
With U2C C27U C46U C66A A70U C71U the figure was -0.134.
With G1A U2G G6A C27U A43C C46U A69G C71U the figure was -0.283.
With G1A G6A C27U A43C C46U C66U A69G A70G C71U the figure was -0.324; with G1A C27U C66U A69G A70U C71U, -0.364; with G1A U2C G6A A43C C46U A70G C71U, -0.354.
Regarding U2G G6A C27U A43C C46U A69G A70G, the “yeast fitness (ln)” value is -0.183.
Next, U2C C27U A43C: -0.0586; G1A U2C A43C A70G C71U: -0.011; G1A C46U C66U A70G C71U: -0.493.
For the variant G1A U2G C27U C66A A70U, the “yeast fitness (ln)” value was -0.165.
In the case of U2G G6U C27U A43C C66A A70G C71U, the “yeast fitness (ln)” value is -0.253.
Regarding G6U C27U C66A A69G A70U, the “yeast fitness (ln)” value is -0.213.
For the variant C66U A69G A70U C71U, the “yeast fitness (ln)” value was -0.339.
With G1A G6U C27U C46U A69G A70G the figure was -0.307; with U2G G6A A43C C46U C66A A70G C71U, -0.139; with G1A G6U C27U A43C A69G C71U, -0.557.
With G1A U2C G6U C27U C46U A70G, the “yeast fitness (ln)” value was -0.129.
Next, U2G G6A C27U A70U C71U: -0.144; G1A C27U A69G A70G C71U: -0.322.
For the variant C46U A70G, the “yeast fitness (ln)” value is -0.00475.
In the case of G1A U2G G6A A69G A70G, the “yeast fitness (ln)” value was -0.333.
As to G1A C27U C46U A69G A70U, the “yeast fitness (ln)” value was -0.118.
